We go through three compounds from ChEMBL document CHEMBL3232848, “Design and synthesis of high affinity inhibitors of Plasmodium falciparum and Plasmodium vivax N-myristoyltransferases directed by ligand efficiency dependent lipophilicity (LELP)” (J Med Chem, 2014).

SMILES strings stand for the structures.

A short description of series [1]: Selectivity ratio of LD50 for human HepG2 cells to EC50 for blood-stage Plasmodium falciparum NF54. The settings on record: read-out: Ratio LD50/EC50. It counts as ADME, cell-based.
Series [2] in a line: Inhibition of Plasmodium vivax N-myristoyltransferase by CPM fluorescence assay. The essentials: (§1)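 IC50 values (mean of two or more determinations) were converted to Ki by Cheng–Prusoff using substrate concentration and Km. For PfNMT, Km was 3.64 μM and substrate was 4.00 μM. The human enzyme values refer to HsNMT1.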
The nature of series [3]: Selectivity ratio of Ki for human N-myristoyltransferase to Ki for Plasmodium falciparum N-myristoyltransferase.
Series [4] addresses T1, Glycylpeptide N-tetradecanoyltransferase (Plasmodium falciparum (isolate 3D7), UniProt Q8ILW6).
T1 sequence (Q8ILW6 whole entry): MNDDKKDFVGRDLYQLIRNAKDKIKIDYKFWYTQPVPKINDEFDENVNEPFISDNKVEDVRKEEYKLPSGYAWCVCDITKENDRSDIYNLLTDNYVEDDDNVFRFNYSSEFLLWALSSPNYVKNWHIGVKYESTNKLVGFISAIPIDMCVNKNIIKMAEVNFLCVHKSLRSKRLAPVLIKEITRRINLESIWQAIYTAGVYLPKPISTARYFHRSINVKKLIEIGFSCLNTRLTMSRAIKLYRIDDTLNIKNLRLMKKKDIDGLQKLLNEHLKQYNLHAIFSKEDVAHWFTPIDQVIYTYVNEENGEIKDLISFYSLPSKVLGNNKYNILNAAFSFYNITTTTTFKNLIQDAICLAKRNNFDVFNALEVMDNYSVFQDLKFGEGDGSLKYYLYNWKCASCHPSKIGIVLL
The series is described as follows: Inhibition of Plasmodium falciparum N-myristoyltransferase by CPM fluorescence assay. A digest of the protocol:
as §1

The next series deals with Plasmodium berghei. The series is described as follows: Antimicrobial activity against Plasmodium berghei sporozoites infected in 12 hrs compound pretreated human HepG2 cells assessed as reduction in viability of exoerythrocytic forms measured after 48 hrs of incubation by luciferase bioluminescence assay. It is filed as functional, organism-based. The essentials: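 HepG2-A16-CD81EGFP cells expressing GFP-CD81 were grown in DMEM with 10% FCS, glutamine and penicillin/streptomycin at 37 °C, 5% CO2. They were seeded at 3000 cells/well 24 h before infection. Cells were pretreated 12 h with a 12-point dilution series, then infected with luciferase-expressing P. berghei sporozoites (1000/well). Exoerythrocytic form viability was read by bioluminescence after 48 h. EC50 came from a four-parameter variable-slope fit, mean of two determinations.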

A short description of series [5]: Selectivity ratio of Ki for human N-myristoyltransferase to Ki for Plasmodium vivax N-myristoyltransferase.
For series [6], the system named is Plasmodium falciparum. The series is described as follows: Antimicrobial activity against late stage trophozoite form of Plasmodium falciparum 3D7 infected in RBCs after 48 hrs by SYBR green viability assay. It counts as functional, organism-based. Particulars: 3D7, 96 h, in the assay text read “after 96 hrs” for “after 48 hrs”. The essentials:
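Synchronous 3D7 late trophozoites (33–36 h) were used at 0.1–0.2% parasitemia and 2% hematocrit in washed, buffy-coat-free RBCs, in RPMI 1640 with Albumax, gentamycin and L-glutamine. Seven dilutions from 10.0 to 0.014 μM were run in duplicate at 37 °C under 5% CO2, 5% O2, 90% N2. Drug was replaced at 48 h and incubation continued to 96 h. Read-out was SYBR Green I in saponin/Triton lysis buffer, then fluorescence converted to % growth.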

A short description of series [7]: Selectivity ratio of LD50 for human HepG2 cells to EC50 for blood-stage Plasmodium falciparum Dd2. The settings on record: read-out: Ratio LD50/EC50. It is filed as ADME, cell-based.
Series [8] in a line: Inhibition of human N-myristoyltransferase using H-Gly-Ser-Asn-Lys-Ser-Lys-Pro-Lys-NH2 as substrate by CPM fluorescence assay. A digest of the protocol: as §1
For series [9], the system named is Plasmodium falciparum. The series is described as follows: Antimicrobial activity against blood-stage Plasmodium falciparum K1 assessed as inhibition of [3H]hypoxanthine incorporation after 48 hrs by liquid scintillation counting. It is filed as functional, organism-based. A digest of the protocol:
(§2)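 Modified Desjardins method. Drug was serially diluted 2-fold, and infected blood was added at 0.3% parasitemia and 2.5% hematocrit. Uninfected blood and drug-free wells served as controls. Plates were held at 37 °C under 93% N2, 4% CO2, 3% O2. After 48 h, [3H]hypoxanthine (0.5 μCi/well) was added for a further 24 h, then cells were harvested and scintillation counted. Counts were taken as % of untreated controls, with IC50 by logit regression.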

Series [10] deals with Plasmodium falciparum. The series can be described thus: Ratio of EC50 for blood-stage Plasmodium falciparum Dd2 to EC50 for blood-stage Plasmodium falciparum NF54. It counts as functional.
Series [11] in a line: Cytotoxicity against human HepG2 cells after 72 hrs by MTS assay. It is filed as cell-based. Particulars: read-out: LD50. The essentials: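 HepG2 cells grown in DMEM with 10% FBS and penicillin/streptomycin, 37 °C, 5% CO2, seeded at 5000 cells/well. Seven-point dilution series in medium from a 50 mM DMSO stock; DMSO/medium and puromycin control wells. Incubated 72 h, then MTS/PMS added for 4 h and read at 490 nm. LD50 by nonlinear regression, mean of six determinations.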
Background: Tetrazolium assays rely on reduction of a dye to a coloured formazan, in cell work by metabolically active cells.

The test system of series [12] is Plasmodium falciparum. The series is described as follows: Antimicrobial activity against blood-stage Plasmodium falciparum Dd2 assessed as inhibition of [3H]hypoxanthine incorporation after 48 hrs by liquid scintillation counting. It is filed as functional. A digest of the protocol:
as §2

Series [13] in a line: Selectivity ratio of LD50 for human HepG2 cells to EC50 for blood-stage Plasmodium falciparum K1. It counts as ADME, cell-based. Particulars: read-out: Ratio LD50/EC50.
The test system of series [14] is Plasmodium falciparum. The series is described as follows: Antimicrobial activity against blood-stage Plasmodium falciparum 3D7 assessed as inhibition of [3H]hypoxanthine incorporation after 48 hrs by liquid scintillation counting. It counts as functional, organism-based.
In series [15] the test system is Plasmodium falciparum. The series can be described thus: Antimicrobial activity against blood-stage Plasmodium falciparum NF54 assessed as inhibition of [3H]hypoxanthine incorporation after 48 hrs by liquid scintillation counting. It counts as functional, organism-based. The essentials:
as §2

Series [16] can be described thus: Selectivity ratio of LD50 for human HepG2 cells to EC50 for blood-stage Plasmodium falciparum 3D7. Particulars: read-out: Ratio LD50/EC50. It counts as ADME, cell-based.
Series [17] can be described thus: Aqueous solubility of the compound. It is filed as physicochemical.

Broadly, the Ki is a measure of affinity in units of concentration, obtained from inhibition or displacement. Read a low Ki as tighter binding. For orientation: IC50 means the concentration needed to halve the response being measured. Read a low IC50 as greater potency. One may read the EC50 as the concentration at which the effect is half-maximal. As a reminder, the solubility is the dissolved amount per volume that the medium holds. A high value points to a readily soluble substance. As to `Cc1nn(C)c(C)c1Cc1nnc(-c2sc3ccccc3c2OC2CCNCC2)o1`, the selectivity ratio in series [1] was not above 40; in series [7] it was 14; in series [13], not above 40; in series [16] it was not above 40. Moreover, the Ki came out at 0.002 µM in [2], 0.008 µM in [4] and 0.06 µM in series [8]. Besides, the Ratio Ki in [3] came out at 8; in series [5], 30. The half-maximal inhibitory concentration (IC50) in [4] was determined as 0.017 µM. Also, the EC50 in the series with Plasmodium berghei was found to be 0.372 µM; with Plasmodium falciparum [6], 0.302 µM; in the series on Plasmodium falciparum [9], 0.339 µM; in the series with Plasmodium falciparum [12], 0.916 µM; in the series on Plasmodium falciparum [14], 0.302 µM; with Plasmodium falciparum [15] it was 0.232 µM. In addition, the “Ratio EC50” value in the series with Plasmodium falciparum [10] is recorded as less than 4. For the same compound, the CC50 at 72 h in [11] was 12.3 µM. For the same compound, in series [17], the solubility was more than 8 mM.
As for `CCN(CC)CCCC(C)Nc1ccnc2cc(Cl)ccc12` (stereo unspecified) [CHLOROQUINE], the EC50 in the series with Plasmodium berghei is more than 10 µM; in the series with Plasmodium falciparum [9] it was 0.255 µM; with Plasmodium falciparum [12], 0.328 µM; in the series with Plasmodium falciparum [14], 0.006 µM; with Plasmodium falciparum [15], 0.013 µM.
Consider `O=C1C(O)=C([C@H]2CC[C@H](c3ccc(Cl)cc3)CC2)C(=O)c2ccccc21` [ATOVAQUONE], for which, in the series with Plasmodium berghei, the EC50 was found to be 0.0005 µM. The CC50 at 72 h in series [11] was more than 10 µM.
